≈ marks a conversion by molar mass, not a printed value.
Experiments:
Type in all cases: functional
Streptococcus pyogenes = test: Antibacterial activity against Streptococcus pyogenes MTCC 442 after 24 hrs by serial broth dilution method; conditions: MTCC 442, 24 h
Summary of the method: (§1)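 Read-out was the individual minimum inhibitory concentration for each bacterial or fungal strain.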

Candida albicans = test: Antifungal activity against Candida albicans MTCC 227 after 48 hrs by serial broth dilution method; conditions: MTCC 227, 48 h; summary of the method: as §1
Staphylococcus aureus = test: Antibacterial activity against Staphylococcus aureus MTCC 96 after 24 hrs by serial broth dilution method; conditions: MTCC 96, 24 h; summary of the method: as §1
Pseudomonas aeruginosa = test: Antibacterial activity against Pseudomonas aeruginosa MTCC 1688 after 24 hrs by serial broth dilution method; conditions: MTCC 1688, 24 h; summary of the method: as §1
Aspergillus clavatus = test: Antifungal activity against Aspergillus clavatus MTCC 1323 after 48 hrs by serial broth dilution method; conditions: MTCC 1323, 48 h; summary of the method: as §1
Escherichia coli = test: Antibacterial activity against Escherichia coli MTCC 443 after 24 hrs by serial broth dilution method; conditions: MTCC 443, 24 h; summary of the method: as §1
Aspergillus niger = test: Antifungal activity against Aspergillus niger MTCC 282 after 48 hrs by serial broth dilution method; conditions: MTCC 282, 48 h; summary of the method: as §1

Row | Structure (SMILES) | MIC (Streptococcus pyogenes) [mg/L] | MIC (Candida albicans) [mg/L] | MIC (Staphylococcus aureus) [mg/L] | MIC (Pseudomonas aeruginosa) [mg/L] | MIC (Aspergillus clavatus) [mg/L] | MIC (Escherichia coli) [mg/L] | MIC (Aspergillus niger) [mg/L]
1 | O=C(CN1CCOCC1)Nc1nc(-c2ccccc2)cc(-c2cc3cc(F)ccc3nc2Cl)n1 | 250 (≈ 523 µM) | 1000 (≈ 2090 µM) | 500 (≈ 1050 µM) | 500 (≈ 1050 µM) | 250 (≈ 523 µM) | 250 (≈ 523 µM) | 500 (≈ 1050 µM)
2 | O=C(O)c1cn(C2CC2)c2cc(N3CCNCC3)c(F)cc2c1=O [CIPROFLOXACIN] | 50 (≈ 151 µM) |  | 50 (≈ 151 µM) |  |  | 25 (≈ 75.4 µM) | 
3 | COc1ccc(-c2cc(-c3cc4cc(F)ccc4nc3Cl)nc(NC(=O)CN3CCOCC3)n2)cc1 | 250 (≈ 492 µM) | 1000 (≈ 1970 µM) | 500 (≈ 984 µM) | 250 (≈ 492 µM) | 500 (≈ 984 µM) | 500 (≈ 984 µM) | 250 (≈ 492 µM)
4 | O=C(CN1CCOCC1)Nc1nc(-c2ccccc2Cl)cc(-c2cc3cc(F)ccc3nc2Cl)n1 | 100 (≈ 195 µM) | 500 (≈ 976 µM) | 100 (≈ 195 µM) | 100 (≈ 195 µM) | 100 (≈ 195 µM) | 50 (≈ 97.6 µM) | 100 (≈ 195 µM)
5 | O=C1CSC(N2N=C(c3ccc(Cl)cc3)CC2c2cc3cc(F)ccc3nc2Cl)=N1 (centres undefined) | 50 (≈ 109 µM) | 500 (≈ 1090 µM) | 50 (≈ 109 µM) | 250 (≈ 544 µM) | 100 (≈ 218 µM) | 500 (≈ 1090 µM) | 50 (≈ 109 µM)
6 | COc1ccc(C2=NN(C3=NC(=O)CS3)C(c3cc4cc(F)ccc4nc3Cl)C2)cc1 (centres undefined) | 1000 (≈ 2200 µM) | 1000 (≈ 2200 µM) | 500 (≈ 1100 µM) | 1000 (≈ 2200 µM) | 500 (≈ 1100 µM) | 1000 (≈ 2200 µM) | 500 (≈ 1100 µM)
7 | O=C1CSC(N2N=C(c3ccc(O)cc3)CC2c2cc3cc(F)ccc3nc2Cl)=N1 (centres undefined) | 250 (≈ 567 µM) | 1000 (≈ 2270 µM) | 500 (≈ 1130 µM) | 250 (≈ 567 µM) | 1000 (≈ 2270 µM) | 500 (≈ 1130 µM) | 500 (≈ 1130 µM)
8 | O=C1CSC(N2N=C(c3ccccc3O)CC2c2cc3cc(F)ccc3nc2Cl)=N1 (centres undefined) | 500 (≈ 1130 µM) | 1000 (≈ 2270 µM) | 1000 (≈ 2270 µM) | 500 (≈ 1130 µM) | 1000 (≈ 2270 µM) | 250 (≈ 567 µM) | 1000 (≈ 2270 µM)
9 | O=C1CSC(N2N=C(c3ccc(F)cc3)CC2c2cc3cc(F)ccc3nc2Cl)=N1 (centres undefined) | 25 (≈ 56.4 µM) | 1000 (≈ 2260 µM) | 100 (≈ 226 µM) | 50 (≈ 113 µM) | 100 (≈ 226 µM) | 50 (≈ 113 µM) | 250 (≈ 564 µM)
10 | O=C1CSC(N2N=C(c3ccccc3)CC2c2cc3cc(F)ccc3nc2Cl)=N1 (centres undefined) | 1000 (≈ 2350 µM) | 1000 (≈ 2350 µM) | 500 (≈ 1180 µM) | 250 (≈ 588 µM) | 500 (≈ 1180 µM) | 500 (≈ 1180 µM) | 1000 (≈ 2350 µM)
11 | O=C(CN1CCOCC1)Nc1nc(-c2ccccc2O)cc(-c2cc3cc(F)ccc3nc2Cl)n1 | 500 (≈ 1010 µM) | 1000 (≈ 2020 µM) | 500 (≈ 1010 µM) | 500 (≈ 1010 µM) | 500 (≈ 1010 µM) | 1000 (≈ 2020 µM) | 250 (≈ 506 µM)
12 | O=C1CSC(N2N=C(c3ccccc3Cl)CC2c2cc3cc(F)ccc3nc2Cl)=N1 (centres undefined) | 50 (≈ 109 µM) | 500 (≈ 1090 µM) | 250 (≈ 544 µM) | 100 (≈ 218 µM) | 50 (≈ 109 µM) | 50 (≈ 109 µM) | 100 (≈ 218 µM)

Next, values leading:

Row | MIC (Streptococcus pyogenes) [mg/L] | MIC (Candida albicans) [mg/L] | MIC (Staphylococcus aureus) [mg/L] | MIC (Pseudomonas aeruginosa) [mg/L] | MIC (Aspergillus clavatus) [mg/L] | MIC (Escherichia coli) [mg/L] | MIC (Aspergillus niger) [mg/L] | Structure (SMILES)
13 | 500 (≈ 1130 µM) | 100 (≈ 226 µM) | 500 (≈ 1130 µM) | 250 (≈ 564 µM) | 500 (≈ 1130 µM) | 500 (≈ 1130 µM) | 500 (≈ 1130 µM) | O=C1CSC(N2N=C(c3cccc(F)c3)CC2c2cc3cc(F)ccc3nc2Cl)=N1 (centres undefined)
14 |  | 500 (≈ 1420 µM) |  |  | 100 (≈ 283 µM) |  | 100 (≈ 283 µM) | COC1=CC(=O)C[C@@H](C)[C@]12Oc1c(Cl)c(OC)cc(OC)c1C2=O [GRISEOFULVIN]
15 | 250 (≈ 504 µM) | 250 (≈ 504 µM) | 250 (≈ 504 µM) | 100 (≈ 202 µM) | 250 (≈ 504 µM) | 100 (≈ 202 µM) | 250 (≈ 504 µM) | O=C(CN1CCOCC1)Nc1nc(-c2cccc(F)c2)cc(-c2cc3cc(F)ccc3nc2Cl)n1
16 | 1000 (≈ 2020 µM) | 500 (≈ 1010 µM) | 1000 (≈ 2020 µM) | 1000 (≈ 2020 µM) | 1000 (≈ 2020 µM) | 500 (≈ 1010 µM) | 500 (≈ 1010 µM) | O=C(CN1CCOCC1)Nc1nc(-c2ccc(O)cc2)cc(-c2cc3cc(F)ccc3nc2Cl)n1
17 | 100 (≈ 202 µM) | 100 (≈ 202 µM) | 100 (≈ 202 µM) | 50 (≈ 101 µM) | 100 (≈ 202 µM) | 50 (≈ 101 µM) | 100 (≈ 202 µM) | O=C(CN1CCOCC1)Nc1nc(-c2ccc(F)cc2)cc(-c2cc3cc(F)ccc3nc2Cl)n1
18 | 100 (≈ 191 µM) | 100 (≈ 191 µM) | 100 (≈ 191 µM) | 50 (≈ 95.6 µM) | 50 (≈ 95.6 µM) | 25 (≈ 47.8 µM) | 100 (≈ 191 µM) | O=C(CN1CCOCC1)Nc1nc(-c2ccc([N+](=O)[O-])cc2)cc(-c2cc3cc(F)ccc3nc2Cl)n1
19 | 500 (≈ 1060 µM) | 500 (≈ 1060 µM) | 1000 (≈ 2130 µM) | 500 (≈ 1060 µM) | 50 (≈ 106 µM) | 250 (≈ 532 µM) | 100 (≈ 213 µM) | O=C1CSC(N2N=C(c3cccc([N+](=O)[O-])c3)CC2c2cc3cc(F)ccc3nc2Cl)=N1 (centres undefined)
20 | 100 (≈ 191 µM) | 250 (≈ 478 µM) | 250 (≈ 478 µM) | 100 (≈ 191 µM) | 500 (≈ 956 µM) | 250 (≈ 478 µM) | 100 (≈ 191 µM) | O=C(CN1CCOCC1)Nc1nc(-c2cccc([N+](=O)[O-])c2)cc(-c2cc3cc(F)ccc3nc2Cl)n1
21 | 50 (≈ 106 µM) | 250 (≈ 532 µM) | 250 (≈ 532 µM) | 100 (≈ 213 µM) | 100 (≈ 213 µM) | 50 (≈ 106 µM) | 100 (≈ 213 µM) | O=C1CSC(N2N=C(c3ccc([N+](=O)[O-])cc3)CC2c2cc3cc(F)ccc3nc2Cl)=N1 (centres undefined)
22 | 50 (≈ 95.6 µM) | 100 (≈ 191 µM) | 50 (≈ 95.6 µM) | 100 (≈ 191 µM) | 100 (≈ 191 µM) | 100 (≈ 191 µM) | 50 (≈ 95.6 µM) | O=C(CN1CCOCC1)Nc1nc(-c2ccccc2[N+](=O)[O-])cc(-c2cc3cc(F)ccc3nc2Cl)n1
23 | 25 (≈ 53.2 µM) | 100 (≈ 213 µM) | 100 (≈ 213 µM) | 12.5 (≈ 26.6 µM) | 12.5 (≈ 26.6 µM) | 25 (≈ 53.2 µM) | 25 (≈ 53.2 µM) | O=C1CSC(N2N=C(c3ccccc3[N+](=O)[O-])CC2c2cc3cc(F)ccc3nc2Cl)=N1 (centres undefined)
24 | 100 (≈ 195 µM) | 250 (≈ 488 µM) | 250 (≈ 488 µM) | 50 (≈ 97.6 µM) | 100 (≈ 195 µM) | 100 (≈ 195 µM) | 100 (≈ 195 µM) | O=C(CN1CCOCC1)Nc1nc(-c2ccc(Cl)cc2)cc(-c2cc3cc(F)ccc3nc2Cl)n1
25 | 50 (≈ 101 µM) | 100 (≈ 202 µM) | 50 (≈ 101 µM) | 25 (≈ 50.4 µM) | 25 (≈ 50.4 µM) | 12.5 (≈ 25.2 µM) | 50 (≈ 101 µM) | O=C(CN1CCOCC1)Nc1nc(-c2ccccc2F)cc(-c2cc3cc(F)ccc3nc2Cl)n1
26 | 100 (≈ 226 µM) | 250 (≈ 564 µM) | 100 (≈ 226 µM) | 50 (≈ 113 µM) | 500 (≈ 1130 µM) | 25 (≈ 56.4 µM) | 50 (≈ 113 µM) | O=C1CSC(N2N=C(c3ccccc3F)CC2c2cc3cc(F)ccc3nc2Cl)=N1 (centres undefined)

Source: ChEMBL document CHEMBL2157941, “Synthesis and characterization of some new quinoline based derivatives endowed with broad spectrum antimicrobial potency” (2012)
